Screening results as filed in PubChem.
PHOSPHO1 block = PHOSPHO1 (human) inhibition; Q8TCT1; recombinant PHOSPHO1, absorbance phosphatase assay; inhibition, % at 13.3 µM; actives 1.1% (n = 290,000); in the data active = inhibition above about 60%
Target sequence (Q8TCT1 whole entry, looked up): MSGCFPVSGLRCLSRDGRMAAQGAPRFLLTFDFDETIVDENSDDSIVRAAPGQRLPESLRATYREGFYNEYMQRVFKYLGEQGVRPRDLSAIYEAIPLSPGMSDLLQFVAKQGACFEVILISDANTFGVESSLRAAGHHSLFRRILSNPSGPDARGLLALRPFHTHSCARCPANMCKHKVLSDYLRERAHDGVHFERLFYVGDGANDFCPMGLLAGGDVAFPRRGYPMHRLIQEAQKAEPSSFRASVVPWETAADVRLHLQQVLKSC
HCV core dimer = HCV core protein dimerization inhibition. TR-FRET GST/Flag-core106 dimerization, 1536-well. inhibition, % at 5 µM. actives 0.33% (n = 300,000). AID 1899;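 active = inhibition above the mean of all tested compounds plus 3 SD, set per screening campaign, cut at about 45% in these data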
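System: GST/Flag-tagged HCV core106 proteins. Incubation: compound-protein-antibody incubation 4 h at 22.5 °C. Technique: HTRF with 340 nm excitation, 617/671 nm emission. Medium: KF-containing HEPES buffer, pH 7.45, DTT, CHAPS, BSA. Read-out: inhibition (%) from 671 over 617 nm ratio. Also added: Eu(K)-anti-GST 90 ng/mL plus XL665-anti-Flag 1 µg/mL.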
HSF1 activator = increases HSF-1 driven luciferase reporter signal; NIH3T3-HGL HSF-1 luciferase reporter, MG132, 8 h; 100% = twice DMSO control signal; activation, % at 9 µM; actives 1.7% (n = 300,000);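 active = mean replicate activation of at least 50% with a set share of replicates each reaching 50%; inconclusive = only one of those two conditions met; inactive = mean below 50% and too few replicates reaching it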
AI-2 QS mod = modulates the Vibrio harveyi AI-2 quorum sensing system; Vibrio harveyi JMH597 AI-2 luminescence/OD600 ratio, 9 h; stronger effect = lower value; strain lacks LuxN and CqsS sensors; 0 = neutral-control median; actives 0.4% (n = 300,000); activity change, % at 7.5 µM; in the data active = activity change below about -75%, passing the limit was not always enough; inconclusive = no clear call, values can overlap the other calls;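 note: luminescence divided by OD600 gain over 9 h not by final OD600 alone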
ALR inh = human ALR oxidase inhibition via reduced H2O2; purified ALR, DTT oxidation, H2O2 HRP-luminol luminescence; AID 485317; actives 3.8% (n = 290,000); P55789; inhibition, % (test concentration not listed);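 active = mean replicate inhibition above about 79%, with every replicate also reaching it, limit read from the data; inconclusive = only one of the two criteria met; inactive = mean below limit and not every replicate reaching it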
Target sequence (P55789 whole entry, looked up): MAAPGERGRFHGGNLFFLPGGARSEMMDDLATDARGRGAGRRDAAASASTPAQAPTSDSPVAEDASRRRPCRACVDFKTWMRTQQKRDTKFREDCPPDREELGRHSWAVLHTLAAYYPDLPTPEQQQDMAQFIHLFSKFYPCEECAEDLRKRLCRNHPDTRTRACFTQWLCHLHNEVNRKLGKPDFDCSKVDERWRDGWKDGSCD
HSF1 inhib = HSF1 inhibition | NIH3T3-HGL HSE-luciferase, MG132-induced, luminescence 8 h; stronger effect = lower value | activity change, negative = inhibition, % at 7.5 µM (by protocol) | actives 0.77% (n = 300,000) | AID 2098;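 active = more than half of replicate wells show activity change below -50%, luminescence cut by over half; inconclusive = some wells, but at most half, below -50%; inactive = no replicate well below -50%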;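 note: luciferase reports HSF-1 transcriptional activity via heat shock element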
Of the large screens only hits and unclear results are named; the others gave an inactive call. The list is not random: actives were taken first. Their share in the collection is about 6.8%.

COCCN(C(=S)Nc1c(C)cccc1C)C(C)c1cccnc1 (stereo unspecified)	HSF1 inhib -52
CCOc1ccc2nc(SCC(=O)NC(=O)C(C)C)sc2c1	none (no result: HCV core dimer, ALR inh)
Cc1ccc(NC(=O)c2cc3ccccc3o2)cc1S(=O)(=O)N(C)C	none (no result: HCV core dimer, HSF1 activator, AI-2 QS mod, ALR inh, HSF1 inhib)
COc1ccc(NC(=O)C2CC2)cc1-n1cnnn1	HSF1 inhib -71.8
O=C(CCC(=O)Nc1ccc(F)cc1)N/N=C/c1ccc(O)cc1O	ALR inh inconclusive
COc1cc(/C=N/NC(=O)c2cccnc2)ccc1OS(=O)(=O)c1cc(C)ccc1C	none
CC(C)(C)NC(=O)c1cccc(NC(=O)Cc2cccs2)c1	HSF1 inhib -77.5
COc1ccccc1CCC(=O)Nc1ncc(C)s1	none
COc1cccc(CNc2ccc(N3CCCCC3)cc2)c1OC	ALR inh 96.5 (no result: HSF1 activator, AI-2 QS mod, HSF1 inhib)
O=C(NCCCN1CCc2ccccc2C1)C1CCN(S(=O)(=O)N2CCC3(CC2)OCCO3)CC1	none
COc1cccc(NC(=O)CSCc2cc(=O)n3nc(C4CC4)sc3n2)c1	ALR inh 98.8
Cn1c(=O)cc(SCC(=O)N2CCOCC2)c2ccc(Cl)cc21	HSF1 activator 97.8
CS(=O)(=O)Nc1nnc(SCC(=O)N(c2ccccc2)c2ccccc2)s1	none
COc1cc(/C=C2/CCCC(C(=O)C(F)(F)F)=C2O)ccc1O	none (no result: ALR inh)
C[C@@H](C(=O)Nc1nc(-c2ccccn2)cs1)N1C(=O)C2CCCCC2C1=O (stereo partly specified)	PHOSPHO1 block 69.6
COc1ccc(OC)c(S(=O)(=O)N(C)CC(=O)Nc2ccc3c(c2)OCO3)c1	none
CCOc1ccc(NC(=O)CSc2ccc3nnc(-c4ccccn4)n3n2)cc1	none
COc1cc([N+](=O)[O-])c2ncsc2c1	none
CC(=O)c1ccc(N2CCN(C(=O)CCN3C(=S)NC(C)(C)CC3C)CC2)cc1 (stereo unspecified)	none (no result: AI-2 QS mod)
Nc1oc2ccccc2c1C(=O)Cc1ccccc1O[C@@H]1O[C@H](CO)[C@@H](O)[C@H](O)[C@H]1O	ALR inh 90 (no result: PHOSPHO1 block)
COc1ccc(NC(=O)c2cnc(C)cn2)cc1-n1cnnn1	HSF1 inhib -59.7
Cc1ccc(OCc2n[nH]c(=S)n2C2CCCCC2)cc1	PHOSPHO1 block 91
COc1ccccc1OCCOCCOc1ccc(C)cc1Br	none
Cc1ccc(-c2nc3cnccn3c2Nc2ccc3c(c2)OCO3)cc1	none (no result: ALR inh)
Cc1ccc(C(=O)Nc2ccc(C(=O)O)cc2NC(=O)c2ccc(C)cc2)cc1	HSF1 inhib -51.4 (no result: AI-2 QS mod)
NCCc1nnc(SCC(=O)c2ccc(Cl)cc2)o1	none
CC(NS(=O)(=O)c1ccc(OCC(=O)NCc2ccncc2)cc1)c1ccccc1 (stereo unspecified)	none
CCn1c(NCc2ccc3c(c2)OCO3)nc2ccccc21	PHOSPHO1 block 65
COC(=O)CNc1cccc(C(F)(F)F)c1	none (no result: ALR inh)
O=C(NNC(=S)NC(=O)c1cccc([N+](=O)[O-])c1)c1ccc(O)cc1	ALR inh 88
Cc1cccc(N(Cc2cc3ccc(C)cc3[nH]c2=O)C(=O)c2ccco2)c1	PHOSPHO1 block 70
Cc1nnc(NCc2cccc(Cl)c2)c2ccccc12	none
CC(C)[C@H](NC(=O)OCc1ccccc1)C(=O)OCc1cc(=O)oc2cc(O)ccc12	none
COc1ccc(OCC(=O)Nc2ccc3c(c2)nc(CCN2CCOCC2)n3C)cc1	none
CC(c1nccs1)N(C)C(=O)c1cn(Cc2cccc3ccccc23)nn1 (stereo unspecified)	none
CCOC(=O)c1ccc2c(c1)n(CC)c(C)[n+]2CC	none (no result: ALR inh)
O=C(CSc1nccn1Cc1ccco1)Nc1ccc(F)cc1	ALR inh 99.1
Cc1cnc(NC(=O)CCNC(=O)c2ccc([N+](=O)[O-])cc2)s1	none
CCc1ccc(-c2nc(CSCC(=O)NCCCN3CCCC3=O)c(C)o2)cc1	ALR inh 99
COc1cccc(CNc2ccc(S(N)(=O)=O)cc2)c1OC	HSF1 inhib -56.5
CC(=O)Nc1ccc(C(=O)n2cnc3cc(C)c(C)cc32)cc1	ALR inh 99
O=C(OCC(=O)N1CCCC1=O)c1ccc(Cl)cc1[N+](=O)[O-]	AI-2 QS mod -81 (no result: PHOSPHO1 block)
